Assay outcomes as filed in PubChem BioAssay.
CHOP UPR activ: apoptotic UPR (CHOP) activation; CHO-CHOP luciferase reporter, luminescence; percent of tunicamycin response over DMSO baseline; activation, % at 10 µM; hit rate 0.34% among 330,000;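 active = at 10 µM dose, activation of 40% or more, normalized to positive control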
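Evaluation: % reporter activation, DMSO baseline versus tunicamycin full activation; System: CHO-CHOP luciferase reporter cell line; Input: 500 cells/well; Incubation: 6 h compound treatment, 37 °C; Measured by: Steady-Glo luciferase luminescence; Dosing: one dose, 10 µM in 0.5% DMSO; Buffer or medium: F12 medium, 10% FBS; Benchmarks: positive tunicamycin 10 µg/mL, negative DMSO alone.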
CHOP inhibitor: inhibitors of CHOP induction in ER stress response; CHO-K1 CHOP-promoter luciferase, tunicamycin-induced, 15-18 h; inhibition, % at 10 µM; hit rate 3.8% among 220,000;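 active = compounds that reduced the stress-induced luciferase reporter signal by more than about 70% of percent inhibition, limit read from the data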
Lmaj promast: inhibitors of Leishmania major promastigote growth. inhibition, % at 10 µM. Leishmania major promastigotes, resazurin fluorescence viability. hit rate 9% among 200,000. AID 1063; in the data active = inhibition above about 50%;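 also: promastigotes grown with compound for 44 hours at 28 °C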
XBP1 UPR activ: adaptive UPR (XBP1) activation. activation, % at 20 µM. CHO-XBP1 luciferase reporter, IRE1-XBP1 UPR activation, luminescence; percent of tunicamycin response, DMSO as zero. hit rate 0.33% among 330,000;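 active = versus positive control, 20 µM dose yields 30% or more activation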
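Material: CHO-XBP1 cells stably carrying IRE1-XBP1-driven luciferase reporter / Amount: 1000 cells per well / Compound: 20 µM, 1% DMSO / Times: 6 h treatment, 37 °C / Detection: luciferase luminescence / Measure: % activation of reporter signal versus tunicamycin and DMSO controls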
T cruzi repl: blocks replication of Trypanosoma cruzi | inhibition, % (no concentration beside the values) | AID 1885 | T. cruzi beta-gal in NIH3T3, luminescence, 90 h | hit rate 1.4% among 300,000;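 active = mean inhibition across valid replicates above about 55%, limit read from the data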;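 also: signal also drops with host cell toxicity which is not excluded here; higher percent means less beta-gal luminescence so fewer parasites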
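compound dosing = single 50 nL compound addition per well in DMSO | material = NIH/3T3 host cells with β-galactosidase reporter T. cruzi | input = 5,000 host fibroblasts per well | timing = ≥90 h infection period, 3 h prior cell attachment | read-out basis = percent inhibition of parasite-derived β-gal signal | detection = GalScreen β-gal luminescence, detergent lysis, 60 min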
Dynein transport: blocks dynein driven cargo transport along microtubules. hit rate 0.47% among 220,000. AID 1381. z-score, hits read low. 3617.4 mouse cells, GR-EGFP nuclear translocation imaging; test concentration mostly 20 µM; stimulated with dexamethasone, 1 µM; hits give low values;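 active = plate z-score of nuclear minus cytoplasmic receptor signal below a set negative limit, without overly bright fluorescence or cell loss, cut at about -3.5 in these data, passing the limit was not always enough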;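 also: z-score of nuclear minus cytoplasmic ring GR-EGFP intensity difference per well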
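Also added: dexamethasone, 1.0 µM final. Medium: tet-free, stripped-serum medium. Detection: fixed, Hoechst-stained cells imaged at 10x for EGFP. Read-out: nuclear-to-cytoplasmic GR-EGFP distribution per well. Times: induction 48 h, compound 1 h, agonist 30 min.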
Each line names hits and unclear results; the compound was inactive in the other large screens. Many of the other results were omitted from the sample, so hits are more common in it than they were.

CC(C)n1c(-c2ccc(N(C)C)cc2)nc2ccccc21	Lmaj promast 50 (no result: T cruzi repl)
CCOC(=O)C1(Cc2ccccc2)CCN(Cc2ccon2)CC1	none
COc1ccc(C(C(=O)NC2CCCCC2)N(C(=O)CCl)c2ccc(OC)cc2)cc1 (configuration not stated)	Lmaj promast 93
CCCCC(Sc1nc(N)c(NC(=O)c2ccco2)c(=O)[nH]1)C(=O)O (configuration not stated)	none (no result: CHOP inhibitor, Lmaj promast, Dynein transport)
Cc1cc(NCc2ccccn2)n2nc(C)c(-c3ccccc3)c2n1	none (no result: Lmaj promast, T cruzi repl)
COCCNC(=S)N1CCC(NC(=O)c2ccco2)CC1	none
O=C(CCS(=O)(=O)c1ccccc1)Nc1nc(-c2cccs2)cs1	Lmaj promast 50
Cn1c(-c2ccccc2)c(/C=N/NC(=O)c2cccnc2)c2ccccc21	Lmaj promast 62
CCOc1c(Br)cc(CNC2CCCCCCC2)cc1OC	Lmaj promast 60
Cc1ncc(CN2CCCC(CCC(=O)NCc3ccc(F)c(F)c3)C2)s1 (configuration not stated)	Lmaj promast 88.3, T cruzi repl 61.3
CC(C)c1ccccc1NC(=O)COC(=O)c1cccnc1	none (no result: CHOP inhibitor, Lmaj promast, Dynein transport)
NCC/C=C1/c2ccccc2CSc2ccccc21	Lmaj promast 54
CC(=C/c1ccc(C(C)C)cc1)/C=N/NC(=O)CSc1ccccn1	CHOP inhibitor 92
COc1ccc2c(c1)-c1nc(/N=C/c3cccc(OC)c3O)sc1CC2	Lmaj promast 60.5
C=C(C)C1Cc2c(C)nn(-c3cc(C)c4ccccc4n3)c2C1 (configuration not stated)	none (no result: CHOP UPR activ, CHOP inhibitor, XBP1 UPR activ, T cruzi repl)
COc1ccc(Nc2nc(NC(C)(C)C)nc(N3CCCC3)n2)c(OC)c1	CHOP inhibitor 83.7, Lmaj promast 95.8
Clc1ccc(-c2nnc3n2-c2ccccc2SC3)cc1	none (no result: Lmaj promast)
CC1=C(C(=O)Nc2ccccc2)C(c2ccc(C)o2)n2c(s/c(=C/c3ccccc3)c2=O)=N1 (configuration not stated)	Lmaj promast 95
CN(CC(=O)Nc1ccccc1Br)C(=O)CN1CCN(c2ccccc2Cl)CC1	none (no result: CHOP inhibitor, Lmaj promast, T cruzi repl, Dynein transport)
Cc1ccc(C)c(N2CCN(C(=O)CCC(=O)N3CCOc4ccc(Cl)cc43)CC2)c1	T cruzi repl 55 (no result: CHOP inhibitor, Lmaj promast, Dynein transport)
